Rows were chosen to be rich in hits. Some 4.9% of all compounds tested hit in one or more screens of this group.
APP 5'UTR act = activators of APP 5'UTR luciferase reporter, primary screen, SH-SY5Y cells; SH-SY5Y APP 5'UTR luciferase reporter, luminescence; zero percent = DMSO vehicle wells; activation, % at 2 µM; 1% of 190,000 active;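 active means activation above a set limit, based on mean plus 3 SD of controls, cut at about 140% in these data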
STAT3 blocker = IL-6 driven STAT3 reporter inhibitors, primary screen, U3A cells, luciferase, luminescence, MLSCN library; IL-6 STAT3-luciferase reporter; host cell line lacks STAT1; inhibition, % at 5.5 µM; 0.89% of 190,000 active; AID 862, 2007;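 active means inhibition above the mean inhibition across all screened compounds plus 3 SD, cut at about 44% in these data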;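 further: 0% = DMSO only wells and 100% = 100 µM nifuroxazide control wells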
NF-kB expr up = activators of NF-kB expression in neurons, primary screen, cell-based, HTS; human neuronal cells, NF-kB reporter expression; stronger effect = higher value; fold change at 12.5 µM; 1.6% of 190,000 active; in the data active means fold change above about 3.3
STAT1 inh = STAT1 signaling inhibitors, primary screen, cell-based, HTS, luciferase reporter | inhibition, % at 5.5 µM | 0.35% of 200,000 active | NIH 3T3 STAT1-luciferase reporter, IFN-gamma, luminescence | AID 920, 2007;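 active means inhibition above a set limit, the mean inhibition across all tested compounds plus 3 SD, cut at about 34% in these data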;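 further: 0% = IFN-gamma with DMSO and 100% = IFN-gamma with 300 µM nifuroxazide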
STAT1 act-1 = STAT1 signaling activators, primary screen, cell-based, HTS, luciferase reporter; NIH 3T3 STAT1-luciferase reporter, IFN-gamma, luminescence; 100% = IFN-gamma alone, no compound; activation (% of control), % at 5.5 µM; 2.6% of 200,000 active; AID 932, 2007;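 active means activation above the screen-wide mean activation plus 3 SD, cut at about 130% in these data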;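 further: raw ratio to IFN-gamma control signal so 100% means no change and 0% no light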
STAT3 act-1 = IL-6 driven STAT3 reporter potentiators, primary screen, U3A cells, luciferase, luminescence, MLSCN library | 0.91% of 190,000 active | IL-6 STAT3-luciferase reporter; 100% = signal with IL-6 EC80 alone | activation (% of control), % at 5.6 µM | AID 871, 2007;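 active means activation above the screen-wide mean of compound activation plus 3 SD, cut at about 130% in these data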;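 further: 0% = background luminescence of wells with medium and substrate only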
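Test system: STAT3-luciferase reporter U3A cells; Detection: reporter luminescence signal; Times: 1 h compound pre-exposure, 6 h IL-6 stimulation, 37 °C; Benchmarks: IL-6-only high control; Also added: IL-6 stimulus at 33 ng/mL final.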
STAT3 act-2 = STAT3 reporter potentiators, retest of hits, confirmation, U3A cells, luciferase, luminescence; shares compounds with STAT3 act-1; IL-6 potentiation; U3A cells lack STAT1; 100 means same as IL-6 alone; potentiation (% of control), % at 5.7 µM; 64% of 1,200 active; AID 1267, 2008;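 active means percent activation of the STAT3 luciferase reporter above a set limit taken from the earlier primary screen, cut at about 130% in these data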;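 further: 0% = background signal of medium plus substrate and 100% = median of IL-6 with DMSO wells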
NFkB act STAT3ct = NF-kB reporter activators in human cells, counter-screen for STAT3 activator project | shares compounds with STAT3 act-1 | NF-kappaB reporter activation | activation (% of control), % at 5.7 µM | 11% of 1,200 active | AID 1309, 2008; in the data active means activation above about 120%;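 further: reporter induced by TNF-alpha stimulation; 100% = median of stimulated DMSO wells and 0% = no signal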
STAT1 act-2 = STAT1 reporter activators, IFN-gamma induced, counter-screen for STAT3 activator project, cell-based, NIH 3T3, luciferase luminescence; shares compounds with STAT3 act-1; NIH 3T3 STAT1-luciferase reporter; activation (% of control), % at 5.7 µM; 13% of 1,200 active;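 active means activation above the solvent-only control well mean plus 3 SD, set per screening run, cut at about 120% in these data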;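 further: 100% = IFN-gamma with DMSO median signal so 100% means no change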
Active calls of the source: *; / = not tested or not shown.

SMILES | APP 5'UTR act | STAT3 blocker | NF-kB expr up | STAT1 inh | STAT1 act-1 | STAT3 act-1 | STAT3 act-2 | NFkB act STAT3ct | STAT1 act-2
CCOC(=O)/C=C1\SCC(=O)N1CC(=O)Nc1cccc(F)c1 | 0 | 0 | / | -1 | 101 | 105 | / | / | /
COc1ccccc1Cc1nc(-c2ccc(Br)o2)no1 | 12 | -64 | 1.6 | -7 | 106 | 156* | 136* | 114 | 126*
O=c1cc(O)c(-c2ccccc2Cl)c(Cl)[nH]1 | -2 | 6 | 0.96 | 3 | 97 | 99 | / | / | /
O=c1oc2ccccc2c(O)c1/C=C1\C=Nc2ccccc21 | 4 | -76 | 1.6 | 6 | 95 | 161* | 152* | 104 | 90
C#CCn1c(=NC(=O)c2ccc(S(=O)(=O)N3CCc4ccccc4C3)cc2)sc2cc(S(N)(=O)=O)ccc21 | 5 | -57 | 1.1 | -1 | 100 | 144* | 138* | 113 | 102
O=C1/C(=C/c2ccccc2)CCCc2ccccc21 | 71 | 6 | 2.9 | -13 | 112 | 98 | / | / | /
COc1ccccc1N(C(C)=O)c1nc(C)cc(C)c1C#N | -9 | -75 | 1.3 | 12 | 89 | 165* | 152* | 101 | 100
Cc1cc(C)c2oc(-c3ccc(C)c(NC(=S)NC(=O)c4cccs4)c3)nc2c1 | 39 | -81 | 1.9 | -8 | 107 | 165* | 147* | 107 | 106
CCn1c(C)cc(/C=C2\NC(=O)N(CC(=O)Nc3cccc(C)c3)C2=O)c1C | 2 | -9 | 1.1 | 4 | 95 | 117 | / | / | /
Cc1ccc2nc(SCC(=O)Nc3ccc(F)c([N+](=O)[O-])c3)[nH]c2c1 | 2 | 0 | 1.1 | 7 | 94 | 98 | / | / | /
O=C1NC(c2ccccc2)C(C(=O)c2cccs2)=C1O (centres undefined) | 13 | 4 | 1.4 | -1 | 101 | 98 | / | / | /
O=c1cnnc(Nc2cccc(F)c2)[nH]1 | 12 | -51 | 1.4 | 2 | 98 | 142* | 148* | 104 | 93
O=C(Nc1cccc(NC(=O)c2cccs2)c1)c1ccco1 | -4 | 8 | 1 | 0 | 100 | 96 | / | / | /
CC1=CCC2C(=O)N(CCc3c[nH]c4ccccc34)C(=O)C2C1 (centres undefined) | 3 | -48 | 1.4 | 5 | 92 | 142* | 127 | 101 | 97
O=C(c1n[nH]c(=O)c2ccccc12)N1CCN(C2c3ccccc3-c3ccccc32)CC1 | 0 | 14 | 0.61 | 3 | 97 | 94 | / | / | /
CCC(C)(C(=O)NC1CCCC1)N(C(=O)c1cnccn1)c1ccccc1 (centres undefined) | -7 | -40 | 1 | 0 | 100 | 137* | 117 | 100 | 103
CCOc1ccccc1-c1n[nH]c(=S)o1 | -8 | -86 | 0.93 | -4 | 104 | 173* | 156* | 104 | 96
COc1ccc(-c2[nH]ncc2CN(C)Cc2nonc2C)c(OC)c1 | -9 | 13 | 1.3 | 10 | 89 | 93 | / | / | /
Clc1ccc(/C=N/Nc2nnc(Cl)c3ccccc23)cc1 | 6 | -51 | 2 | -20 | 117 | 146* | 160* | 127* | 164*
O=C(CSc1nnc(CNC(=O)c2ccccc2F)o1)NCc1ccccc1 | 6 | 9 | 1.1 | -3 | 100 | 97 | / | / | /
COC(=O)C1=C(C)N(CCc2c[nH]c3ccccc23)C(=O)/C1=C\N(C)C | 15 | 13 | 0.63 | -3 | 101 | 98 | / | / | /
CNC(=O)CSc1nc2c([nH]c3ccccc32)c(=O)n1CCOC | -4 | -52 | 1.1 | 14 | 87 | 141* | 150* | 98 | 91
Cc1ccc(C(=O)N2CCc3ccccc32)cc1 | 23 | -33 | 1.5 | -20 | 115 | 131 | / | / | /
Cc1cc(C)n2c(=O)c3ccc(Cl)cc3nc2c1C#N | -4 | 12 | 1.1 | -11 | 108 | 98 | / | / | /
Cc1occc1C(=O)Nc1nccs1 | 8 | 8 | 1 | 6 | 95 | 96 | / | / | /
SMILES | APP 5'UTR act | STAT3 blocker | NF-kB expr up | STAT1 inh | STAT1 act-1 | STAT3 act-1 | STAT3 act-2 | NFkB act STAT3ct | STAT1 act-2
CCCn1c(=O)c(C(=O)Nc2ccccc2)c(O)c2ccccc21 | 11 | -41 | 1.3 | -6 | 104 | 137* | 122 | 103 | 100
O=C(Nc1ccc(S(=O)(=O)NC2=NCCCCC2)cc1)c1ccc(=O)[nH]c1 | 10 | -4 | 0.99 | -2 | 101 | 105 | / | / | /
COC(=O)c1sccc1NC(=O)c1cc2c(s1)CCCC2 | -1 | -79 | 1.3 | -11 | 109 | 170* | 146* | 110 | 109
CCS(=O)(=O)N1CCN(Cc2c[nH]c3ccccc23)CC1 | 6 | -40 | 0.93 | 19 | 82 | 142* | 142* | 100 | 89
COc1ccc(-c2csc(C3=C(O)CN(CCCN4CCCC4=O)C3=N)n2)cc1OC | 41 | 0 | 0.92 | 12 | 87 | 105 | / | / | /
CC12C(=O)N(Cc3ccco3)C(=O)C1C1c3ccccc3C2c2ccccc21 (centres undefined) | / | -3 | 0.79 | 4 | 94 | 102 | / | / | /
O=C1CC(C(=O)N(c2ccccc2)C(C(=O)NC2CCCC2)c2ccncc2)CS1 (centres undefined) | 8 | 6 | 0.98 | 1 | 98 | 101 | / | / | /
CC(=O)N1N=C(c2cccc(Br)c2)OC12CCCC2 | 0 | 26 | 0.98 | 0 | 100 | 86 | / | / | /
COc1ccc(C)cc1NS(=O)(=O)c1cn(C)nc1C | -18 | 1 | 1.2 | 1 | 99 | 101 | / | / | /
O=C(Cc1c[nH]c2ccccc12)NCc1ccc2c(c1)OCO2 | 8 | -40 | 1.2 | -12 | 111 | 138* | 137* | 100 | 99
COCCn1c(SCc2nc3ccccc3s2)nc2ccccc21 | 71 | -47 | 1.3 | -30 | 127 | 147* | 146* | 122* | 140*
